# MrgX1 antagonist: antagonists of human MrgX1 receptor | Q96LB2 | MRGX1-HEK293 calcium flux, Fluo-4, BAM8-22 antagonism; stronger effect = lower value | B-score at 10 µM | actives 1.3% (n = 310,000) | AID 588676;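 active means calcium-response B-score plate-corrected more than 3 library SD below zero, starting fluorescence within 5 deviations, no agonist response on first addition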;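 further: peak minus trough fluorescence over baseline after final BAM8-22 challenge near maximal dose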
# Target sequence (Q96LB2 whole entry, looked up): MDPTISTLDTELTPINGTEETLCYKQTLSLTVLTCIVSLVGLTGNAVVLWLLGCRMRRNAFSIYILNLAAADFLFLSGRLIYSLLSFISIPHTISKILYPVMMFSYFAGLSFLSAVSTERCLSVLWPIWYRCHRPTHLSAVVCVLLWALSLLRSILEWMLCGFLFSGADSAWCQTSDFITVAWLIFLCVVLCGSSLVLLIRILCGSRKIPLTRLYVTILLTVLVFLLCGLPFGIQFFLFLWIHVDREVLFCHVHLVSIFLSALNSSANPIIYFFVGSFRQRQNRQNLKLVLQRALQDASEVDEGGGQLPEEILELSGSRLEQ
# MrgX1 ag: activates human MrgX1 receptor signaling | actives 0.44% (n = 310,000) | MrgX1-HEK293 cells, Fluo-4 calcium fluorescence, agonist mode; stronger effect = higher value | B-score at 10 µM | Q96LB2;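 active means calcium response B-score plate-corrected fluorescence ratio at least 3 library SD, with starting fluorescence B-score inside 5 SD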
#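 System: HEK293 cells stably expressing human MrgX1 receptor; Dosing: test compound in the initial addition of three; Schedule: overnight plating, then 30 min 37 °C plus 30 min room-temperature dye loading; Detection: kinetic calcium dye fluorescence, Fluo-4 NW; Controls: per-plate positive and negative controls for Z′ factor.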
# RGS4 inh: human RGS4 inhibition; P49798; HEK293 M3R/RGS4 inducible, Fluo-4 calcium flux; stronger effect = higher value; triggered by carbachol at its EC20; B-score at 10 µM; actives 0.45% (n = 310,000); AID 463165;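 active means B-score, a plate-corrected calcium signal, over three deviations above library mean, with baseline fluorescence within five deviations of library mean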;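 further: RGS4 expression induced by doxycycline in cells with stable M3 receptor; B-score is computed from the integrated fluorescence ratio over baseline after carbachol; higher B-score means a larger calcium signal and so more RGS4 inhibition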
# Target sequence (P49798 whole entry, looked up): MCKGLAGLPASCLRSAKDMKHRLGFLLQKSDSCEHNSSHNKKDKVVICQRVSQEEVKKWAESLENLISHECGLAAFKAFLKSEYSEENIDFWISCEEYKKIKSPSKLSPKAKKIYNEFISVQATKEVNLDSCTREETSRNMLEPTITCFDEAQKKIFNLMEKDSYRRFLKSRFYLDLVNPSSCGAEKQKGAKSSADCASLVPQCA
# RGS4 act: RGS4 potentiation or activation; actives 0.92% (n = 310,000); B-score at 10 µM; AID 463111; HEK293 M3R/inducible RGS4, carbachol calcium flux Fluo4; stronger effect = lower value;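 active means B-score of the integrated calcium signal more than 4 SD below the library mean, with starting fluorescence not abnormally high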;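 further: negative B-score means reduced calcium response which marks RGS4 activation or potentiation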
#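 Reagent: ECmax carbachol challenge; Test system: M3R-expressing HEK293 line, RGS4 induced by doxycycline; Schedule: overnight RGS4 induction, 30 min dye load 37 °C, 20 min compound RT; Detection: calcium dye Fluo4 fluorescence; Read-out: Agonist-evoked peak-minus-minimum fluorescence over baseline, integrated ratio, B score.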
# MrgX1 allo act: human MrgX1 positive allosteric modulation, primary screen; B-score at 10 µM; actives 0.63% (n = 310,000); Q96LB2; MrgX1-HEK293, Fluo-4 calcium flux, FDSS; stronger effect = higher value;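 active means plate-corrected calcium response at least 3 library SD above typical, normal starting fluorescence, not activating the receptor alone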;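 further: compound read alongside a low EC10 to EC30 dose of BAM8-22 agonist; peak minus trough fluorescence over baseline measured at the second addition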
# Starred values were filed as active, the others as inactive; i = inactive; . = not tested or not shown. An excerpt weighted towards active compounds, which were near 3.5% of everything screened.
SMILES,MrgX1 antagonist,MrgX1 ag,RGS4 inh,RGS4 act,MrgX1 allo act
Cc1cc2oc(=O)cc(CN(C)Cc3ccccc3F)c2cc1Cl,i,i,i,-7.03*,i
N/C(=N\OC(=O)c1cccs1)C1(c2ccc(Cl)cc2Cl)CC1,i,i,i,i,13.7*
COc1ccc(/C=C2\SC(=S)N(C(C(=O)O)c3ccccc3)C2=O)c(OC)c1 (centres undefined),-5.17*,i,i,i,i
CCOc1ccc(/C=N/NC(=O)CNC(=O)c2ccc(S(=O)(=O)N3CCOCC3)cc2)cc1,i,i,i,i,i
CCn1c(CNC(=O)c2cccs2)n[nH]c1=S,i,i,i,i,i
Cc1ccc(-c2nc3ccc([N+](=O)[O-])cc3[nH]2)cc1,i,i,i,i,i
Cc1cc(Br)ccc1NC(=O)CNC(=O)Cc1ccc(S(=O)(=O)N2CCOCC2)s1,i,i,i,i,i
CC(=O)Nc1cc(C(=O)N2CCc3ccccc3C2)ccc1Sc1ccc(Cl)cc1,i,i,i,-8.04*,i
CCC(=O)Oc1ccc(C2NC(=O)c3ccccc3O2)cc1OC (centres undefined),i,i,i,-7.59*,i
Cc1c(-n2cc(C(=O)c3cc(F)ccc3O)cc(C#N)c2=O)c(=O)n(-c2ccccc2)n1C,i,i,i,i,6.67*
CN(C)CCCOc1cccc(Oc2ccccc2)c1,i,i,i,-7.53*,i
Cc1cc(C(=O)COc2ccccc2Cl)c(C)n1-c1ccc2c(c1)OCO2,i,i,i,-7.51*,i
CC1=CC(=Nc2c(C)n(C)n(-c3ccccc3)c2=O)C=CC1=O,i,i,10.6*,i,i
O=C(NCCCO)c1ccc2[nH]c3c(c2c1)CCCC3,i,i,i,i,i
Cn1c(=O)c2c(nc(SCC(=O)c3ccccc3F)n2C)n(C)c1=O,-7*,i,i,i,i
CCN(CC)c1ccc(/C=N/N2C(C)CCCC2C)c(O)c1 (centres undefined),i,i,i,i,7.7*
COCCNC(=O)C1CC2Cn3c(nc4cc(C)c(C)cc43)C2N1C (centres undefined),i,i,i,i,i
Cn1c(N2CCN(C(=O)Nc3ccc(F)cc3)CC2)nc2ccccc21,i,i,i,i,i
COc1ccccc1CNC(=O)CN(c1cccc([N+](=O)[O-])c1)S(C)(=O)=O,i,i,i,i,11*
CC1CCN(CC(CS(=O)(=O)c2ccc([N+](=O)[O-])cc2)N2CCC(C)CC2)CC1 (centres undefined),-5.15*,i,i,i,i
CCOC(=O)c1nnn(-c2nonc2-n2cccc2)c1CCl,i,i,i,i,i
c1ccc2c(c1)CCN(c1ncnc3c1[nH]c1ccccc13)C2,-8.16*,i,i,i,i
O=[N+]([O-])c1ccc(OCCCCN2CCCCC2)cc1,i,i,i,-7.63*,i
CCN1CCCC1CNC(=O)c1cc(COc2ccc(C)c(C)c2)on1 (centres undefined),i,i,i,i,i
CC1CC(C)CN(S(=O)(=O)c2ccccc2[N+](=O)[O-])C1 (centres undefined),i,i,i,i,i
SMILES,MrgX1 antagonist,MrgX1 ag,RGS4 inh,RGS4 act,MrgX1 allo act
Cc1ccc(S(=O)(=O)c2c(C)cc(C)nc2Oc2cccc(C(F)(F)F)c2)cc1,i,i,i,-8.25*,i
O=C(Nc1ccc(Cl)c(C(F)(F)F)c1)[C@@H]1CC=C[C@@H]2CCN(Cc3ccccc3)C(=O)[C@@H]21,i,i,i,i,7.25*
CCCc1cc(C(=O)NNC(=S)NC(C)c2ccccc2)cs1 (centres undefined),i,i,i,i,i
CC1(c2ccc(Cl)cc2)NC(=O)N(CC(=O)NC(=O)NCc2ccco2)C1=O (centres undefined),i,i,i,i,i
O=S(=O)(Nc1cccc(-n2cnnn2)c1)c1ccccc1F,i,i,i,i,i
COCCOn1c(SCCOC)nc2ccccc2c1=O,i,i,i,i,i
COc1ccc(/C=C2\SC(=O)N(CCNC(=O)Cc3coc4cc(C)ccc34)C2=O)cc1OC,i,i,i,-8.49*,i
COc1ccc(Cc2noc(CN3CCN(C4CCc5ccccc5C4)CC3)n2)cc1OC (centres undefined),i,i,i,i,i
Cc1ccc2oc(=O)c3cc(C(=O)NCCCN4CCCCCC4)sc3c2c1,i,i,i,i,i
NC(=O)c1ncn([C@@H]2O[C@H](CO)[C@@H](O)[C@H]2O)c1O,-9.03*,i,i,i,i
CCOc1cc(CNC2CCCC2)c(Cl)cc1OCC(=O)Nc1ccccc1,i,i,i,-7.25*,i
COc1ccc2c(=O)c(-c3ccccc3C)c(C)oc2c1,i,i,i,i,9.33*
O=C(Cc1ccccc1)NC(NC(=O)Cc1ccccc1)c1cccc([N+](=O)[O-])c1,i,i,i,i,i
CN(C)c1ccc(/C=C2\N=C(c3ccc(Cl)c([N+](=O)[O-])c3)NC2=O)cc1,-6.93*,i,i,i,i
Cc1ccc(Cn2c(NCCCn3ccnc3)nc3c2c(=O)n(C)c(=O)n3C)cc1,i,i,i,i,i
CCOc1ccc(N2CC(C(=O)N3CCCCCC3)CC2=O)cc1 (centres undefined),i,i,i,i,i
Cc1ccc(OCCCCN2CCC(C)CC2)cc1,i,i,i,-7.21*,i
Cc1oc2c(c1C(=O)c1ccc(Cl)cc1)C(=O)C(=O)c1ccccc1-2,.,.,i,i,.
COc1cccc(C(=O)NC2CCCN(C3Cc4ccccc4C3)C2)c1OC (centres undefined),i,i,i,i,i
CCCN(CCC)CCNC(=O)CN1C(=O)COc2ccc(S(=O)(=O)N3CCOCC3)cc21,i,i,i,i,i
Cc1cc(C)c(S(=O)(=O)N(C)CC(=O)NCc2ccncc2)c(C)c1,i,i,i,i,i
CC1(C)CC(=O)C(=Cc2cn(CCC#N)nc2-c2ccc(Cl)cc2)C(=O)C1,i,i,i,i,i
COc1ccccc1-n1c2c(cc(C(=O)N3CCC(C)CC3)c1=O)C(=O)CC(C)(C)C2,i,i,i,i,8.6*

# Assay outcomes from PubChem.
